Measured values from ChEMBL document CHEMBL1155452, “Oncocin (VDKPPYLPRPRPPRRIYNR-NH2): a novel antibacterial peptide optimized against gram-negative human pathogens” (J Med Chem, 2010).

Assays:
Escherichia coli [1] = assay: Antimicrobial activity against Escherichia coli 8474 after 20 hrs by broth microdilution method; format: functional; conditions: Escherichia coli, 8474, 20 h
How it was run: (§1)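 Pathogens grown overnight on Columbia agar. Colonies suspended in 0.9% saline to OD 0.1, diluted 1:300 in 1% TSB, final (1-2) × 10^5 cfu/well. Peptides 2-fold serially diluted in 1% TSB from 128 to typically 0.5 μg/mL. Incubation at 37 °C; A595 read after 20 ± 2 h. MIC is the lowest concentration with absorbance not above medium only. Triplicate.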

Escherichia coli [2] = assay: Antimicrobial activity against Escherichia coli Neumann after 20 hrs by broth microdilution method; format: functional; how it was run: as §1
Proteus vulgaris = assay: Antimicrobial activity against Proteus vulgaris ICB 9081 after 20 hrs by broth microdilution method; format: functional; conditions: ICB 9081, 20 h; how it was run: as §1
Enterobacter cloacae [3] = assay: Antimicrobial activity against Enterobacter cloacae Ha089 after 20 hrs by broth microdilution method; format: functional; conditions: Ha089, 20 h; how it was run: as §1
Enterobacter cloacae [4] = assay: Antimicrobial activity against Enterobacter cloacae Ha088 after 20 hrs by broth microdilution method; format: functional; conditions: Ha088, 20 h; how it was run: as §1
Stenotrophomonas [5] = assay: Antimicrobial activity against Stenotrophomonas ICB 7789 after 20 hrs by broth microdilution method; format: functional; conditions: ICB 7789, 20 h; how it was run: as §1
Acinetobacter baumannii [6] = assay: Antimicrobial activity against Acinetobacter baumannii ICB 14073 after 20 hrs by broth microdilution method; format: functional; conditions: ICB 14073, 20 h; how it was run: as §1
Pseudomonas aeruginosa [7] = assay: Antimicrobial activity against Pseudomonas aeruginosa 60909001 after 20 hrs by broth microdilution method; format: functional; conditions: Pseudomonas aeruginosa, 60909001, 20 h
How it was run: (§2)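 Pathogenic strains grown overnight on Columbia agar, colonies suspended in 0.9% saline to OD 0.1, diluted 1:300 in 1% TSB; final (1-2) × 10^5 cfu/well. Peptides 2-fold serially diluted in 1% TSB from 128 μg/mL, typically to 0.5 μg/mL. Incubated 37 °C, absorbance at 595 nm after 20 ± 2 h, in triplicate; MIC = lowest concentration with absorbance not exceeding medium only.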

Acinetobacter baumannii [8] = assay: Antimicrobial activity against Acinetobacter baumannii ICB 14072 after 20 hrs by broth microdilution method; format: functional; conditions: ICB 14072, 20 h; how it was run: as §1
Escherichia coli [9] = assay: Antibacterial activity against Escherichia coli BL21 AI after 20 hrs by broth microdilution assay; format: functional
How it was run: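 Nutrient-broth overnight cultures diluted in 1% TSB; E. coli BL21AI 7.5 × 10^5 cells/well, M. luteus ATCC 10240 2 × 10^6 cells/well. Peptides serially 2-fold diluted in 1% TSB from 128 to typically 0.5 μg/mL. Incubation at 37 °C; A595 read after 20 ± 2 h. MIC is the lowest concentration with absorbance not above medium only. Triplicate.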

Pseudomonas aeruginosa [10] = assay: Antimicrobial activity against Pseudomonas aeruginosa PAO1 after 20 hrs by broth microdilution method; format: functional; conditions: PAO1, 20 h; how it was run: as §2
[11] = Drug uptake in Escherichia coli BL21 AI assessed as intracellular localization at 30 ug/ml after 20 mins by confocal fluorescence microscopy; format: ADME, cell-based; conditions: escherichia coli bl21, 20 min; in the assay text read “30 uM” for “30 ug/ml”
How it was run: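 E. coli BL21 AI overnight culture diluted to 1.5 × 10^7 cells/mL in 1% TSB. 5(6)-Carboxyfluorescein N-terminally labelled peptide added at 30 μmol/L final, with 60-fold molar excess of TAMRA to quench extracellular fluorescence. Imaged at room temperature at 20 and 50 min by confocal laser scanning microscopy (488 nm excitation), with phase contrast.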

Pseudomonas aeruginosa [12] = assay: Antimicrobial activity against Pseudomonas aeruginosa 61118003 after 20 hrs by broth microdilution method; format: functional; conditions: Pseudomonas aeruginosa, 61118003, 20 h; how it was run: as §2
Escherichia coli [13] = assay: Antimicrobial activity against Escherichia coli 455/7 after 20 hrs by broth microdilution method; format: functional; conditions: 455/7, 20 h; how it was run: as §1
Enterobacter cloacae [14] = assay: Antimicrobial activity against Enterobacter cloacae Ha185 after 20 hrs by broth microdilution method; format: functional; conditions: Ha185, 20 h; how it was run: as §2
Escherichia coli [15] = assay: Antimicrobial activity against Escherichia coli 70329001 after 20 hrs by broth microdilution method; format: functional; conditions: Escherichia coli, 70329001, 20 h; how it was run: as §1
Klebsiella pneumoniae [16] = assay: Antimicrobial activity against Klebsiella pneumoniae 63 after 20 hrs by broth microdilution method; format: functional; conditions: Klebsiella pneumoniae, 63, 20 h; how it was run: as §2
Stenotrophomonas [17] = assay: Antimicrobial activity against Stenotrophomonas ICB 308054 after 20 hrs by broth microdilution method; format: functional; conditions: ICB 308054, 20 h; how it was run: as §1
Pseudomonas aeruginosa [18] = assay: Antimicrobial activity against Pseudomonas aeruginosa 70108001 after 20 hrs by broth microdilution method; format: functional; conditions: Pseudomonas aeruginosa, 70108001, 20 h; how it was run: as §2
Stenotrophomonas [19] = assay: Antimicrobial activity against Stenotrophomonas ICB 7569 after 20 hrs by broth microdilution method; format: functional; conditions: ICB 7569, 20 h; how it was run: as §1
Serum [20] = assay: Stability in 25% mouse serum assessed as peptide-13 level at 75 ug/ml after 2 hrs by MALDI-TOF-MS analysis; format: ADME, cell-free
How it was run: (§3)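 Peptide at 75 μg/mL final in pooled mouse serum (undiluted or 25% v:v aqueous), 37 °C. Triplicate aliquots taken at 0, 30, 60, 120 and 240 min and precipitated with 3% TCA on ice for 10 min. Supernatant neutralized with NaOH and analysed by RP-HPLC on C18 with TFA-containing gradient. Amounts expressed relative to 0 min; metabolites identified by MALDI-TOF-MS.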

Acinetobacter baumannii [21] = assay: Antimicrobial activity against Acinetobacter baumannii ICB 14067 after 20 hrs by broth microdilution method; format: functional; conditions: ICB 14067, 20 h; how it was run: as §1
Klebsiella pneumoniae [22] = assay: Antimicrobial activity against Klebsiella pneumoniae ATCC 12657 after 20 hrs by broth microdilution method; format: functional; conditions: ATCC 12657, 20 h; how it was run: as §1
Acinetobacter baumannii [23] = assay: Antimicrobial activity against Acinetobacter baumannii ICB 9250 after 20 hrs by broth microdilution method; format: functional; conditions: ICB 9250, 20 h; how it was run: as §1
Klebsiella pneumoniae [24] = assay: Antimicrobial activity against Klebsiella pneumoniae ATCC 27799 after 20 hrs by broth microdilution method; format: functional; conditions: ATCC 27799, 20 h; how it was run: as §2
Pseudomonas aeruginosa [25] = assay: Antimicrobial activity against Pseudomonas aeruginosa 60811001 after 20 hrs by broth microdilution method; format: functional; conditions: Pseudomonas aeruginosa, 60811001, 20 h; how it was run: as §2
Escherichia coli [26] = assay: Antimicrobial activity against Escherichia coli 70502001 after 20 hrs by broth microdilution method; format: functional; conditions: Escherichia coli, 70502001, 20 h; how it was run: as §1
Escherichia coli [27] = assay: Antimicrobial activity against Escherichia coli 70419002 after 20 hrs by broth microdilution method; format: functional; conditions: Escherichia coli, 70419002, 20 h; how it was run: as §1
[28] = Stability in 100% mouse serum assessed as half life at 75 ug/ml by MALDI-TOF-MS analysis; format: ADME, cell-free; how it was run: as §3
Klebsiella pneumoniae [29] = assay: Antimicrobial activity against Klebsiella pneumoniae 8085 after 20 hrs by broth microdilution method; format: functional; conditions: Klebsiella pneumoniae, 8085, 20 h; how it was run: as §1
Serum [30] = assay: Stability in 25% mouse serum assessed as peptide-12 level at 75 ug/ml after 30 mins by MALDI-TOF-MS analysis; format: ADME, cell-free; conditions: 0.5 h; how it was run: as §3
[31] = Toxicity in human erythrocytes assessed as hemolytic activity at 600 ug/ml after 1 hr; format: cell-based; conditions: erythrocyte
How it was run: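 Peptides 2-fold serially diluted from 600 to 5 μg/mL in PBS (pH 7.4), mixed 1:1 with 2% washed human erythrocytes in PBS, 37 °C for 1 h. After centrifugation at 1000g, supernatant A405 read. Triton X-100 0.1% as positive control, PBS as negative control.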

H-VDKPPYLPRPRPPRRIYNR-NH2 [ONCOCIN]
MIC (Escherichia coli [1]): 0.5 µg/mL
MIC (Escherichia coli [2]): 2 µg/mL
MIC (Proteus vulgaris): 4 µg/mL
MIC (Enterobacter cloacae [3]): 0.125 µg/mL
MIC (Enterobacter cloacae [4]): 0.125 µg/mL
MIC (Stenotrophomonas [5]): 32 µg/mL
MIC (Acinetobacter baumannii [6]): 2 µg/mL
MIC (Pseudomonas aeruginosa [7]): 2 µg/mL
MIC (Acinetobacter baumannii [8]): 1 µg/mL
MIC (Escherichia coli [9]): 4 µg/mL
MIC (Pseudomonas aeruginosa [10]): 2 µg/mL
Activity [11]: Active
MIC (Pseudomonas aeruginosa [12]): 2 µg/mL
MIC (Escherichia coli [13]): 0.5 µg/mL
MIC (Enterobacter cloacae [14]): 0.5 µg/mL
MIC (Escherichia coli [15]): 1 µg/mL
MIC (Klebsiella pneumoniae [16]): 8 µg/mL
MIC (Stenotrophomonas [17]): 32 µg/mL
MIC (Pseudomonas aeruginosa [18]): 4 µg/mL
MIC (Stenotrophomonas [19]): 8 µg/mL
Activity (Serum [20]): 20%
MIC (Acinetobacter baumannii [21]): 1 µg/mL
MIC (Klebsiella pneumoniae [22]): 0.5 µg/mL
MIC (Acinetobacter baumannii [23]): 0.5 µg/mL
MIC (Klebsiella pneumoniae [24]): 1 µg/mL
MIC (Pseudomonas aeruginosa [25]): 2 µg/mL
MIC (Escherichia coli [26]): 1 µg/mL
MIC (Escherichia coli [27]): 8 µg/mL
half-life at 75 ug/ml [28]: 20 min
MIC (Klebsiella pneumoniae [29]): 0.5 µg/mL
Activity (Serum [30]): 10%
Activity [31]: Non-toxic
